Data taken from ChEMBL document CHEMBL1129609, “Synthesis and antiviral activity evaluation of some new aminoadamantane derivatives. 2” (1996).
In brackets after ≈: the same amount, converted by molar mass.

What was measured:
[1] = test system: Human immunodeficiency virus 1; test: Antiviral activity against HIV-1 virus infected CEM cell lines.; assay type: functional, CCRF-CEM
[2] = test system: MDCK; test: Antiviral activity tested against influenza A,H1N1 virus infected MDCK cell lines.; assay type: functional; settings: Canis lupus familiaris
[3] = test system: Human alphaherpesvirus 3; test: Antiviral activity against TK-VZV virus infected HEL cell lines.; assay type: functional
How it was run: (§1)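 Vero (African green monkey kidney), HeLa (human epithelial) or HEL (human embryonic lung) cell monolayers infected with the virus. Readout is the minimum inhibitory concentration that reduces virus-induced cytopathicity by 50%. Values are averages of at least two separate experiments.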

[4] = test system: Human alphaherpesvirus 3; test: Antiviral activity against TK+VZV virus infected HEL cell lines.; assay type: functional; how it was run: as §1
[5] = test system: Vesicular stomatitis virus; test: Antiviral activity against vesicular stomatitis virus infected HeLa cell lines.; assay type: functional; how it was run: as §1
[6] = test system: Coxsackievirus B4; test: Antiviral activity against Coxsackie B4 virus infected HeLa cell lines.; assay type: functional; settings: Enterovirus B; how it was run: as §1
[7] = test system: Vero; test: Effects on cell morphology of Vero cell lines.; assay type: functional; settings: Chlorocebus sabaeus
How it was run: (§2)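 HeLa (human epithelial) or Vero (African green monkey kidney) cells were examined under the microscope for changes in normal morphology. The value is the minimum concentration causing a detectable alteration, averaged from at least two separate experiments.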

[8] = test system: Human respirovirus 3; test: Antiviral activity against parainfluenza 3 virus infected Vero cell lines.; assay type: functional; how it was run: as §1
[9] = test system: Sindbis virus; test: Antiviral activity against sindbis virus infected Vero cell lines.; assay type: functional; how it was run: as §1
[10] = test system: Coxsackievirus B4; test: Antiviral activity against Coxsackie B4 virus infected vero cell lines.; assay type: functional; settings: Enterovirus B; how it was run: as §1
[11] = test system: HEL; test: Inhibition of HEL cell proliferation.; assay type: functional; settings: Homo sapiens
How it was run: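 Human embryonic lung fibroblasts were used for the proliferation assay. The value is the concentration that reduces cell proliferation by 50%, averaged from at least two separate experiments.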

[12] = test system: Human betaherpesvirus 5; test: Antiviral activity against HCMV virus infected HEL cell lines.; assay type: functional; how it was run: as §1
[13] = test system: MDCK; test: Antiviral activity of compound was tested against morphology virus infec+ted MDCK cell lines.; assay type: functional; settings: Canis lupus familiaris
[14] = test system: Vaccinia virus; test: Antiviral activity against vaccinia virus infected HEF cell lines.; assay type: functional; settings: Orthopoxvirus vaccinia
How it was run: (§3)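 Human embryonic fibroblasts, from embryonic lung or embryonic skin-muscle, infected with the virus. Endpoint is the minimum inhibitory concentration that reduces virus-induced cytopathicity by 50%. Values are averages of at least two separate experiments.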

[15] = Antiviral activity against influenza A,H2N2 virus infected MDCK cell lines.; assay type: functional
[16] = test system: CCRF-CEM; test: Cytotoxicity against CEM cell lines.; assay type: functional; settings: Homo sapiens
[17] = test system: Human alphaherpesvirus 1; test: Antiviral activity against HSV-1 virus infected HEF cell lines.; assay type: functional; how it was run: as §3
[18] = test system: Semliki Forest virus; test: Antiviral activity against Semliki forest virus infected Vero cell lines.; assay type: functional; how it was run: as §1
[19] = test system: Human immunodeficiency virus 2; test: Antiviral activity against HIV-2 virus infected CEM cell lines.; assay type: functional, CCRF-CEM
[20] = test system: Vesicular stomatitis virus; test: Antiviral activity against vesicular stomatitis virus infected HEF cell lines.; assay type: functional; how it was run: as §3
[21] = test system: HeLa; test: Effects on cell morphology of HeLa cell lines.; assay type: functional; settings: Homo sapiens; how it was run: as §2
[22] = test system: HEF; test: Effects on cell morphology of HEF cell lines.; assay type: functional; settings: Homo sapiens
How it was run: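 Human embryonic skin-muscle fibroblasts were examined under the microscope for changes in normal cell morphology. The value is the minimum concentration causing a microscopically detectable alteration, averaged from at least two separate experiments.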

[23] = test system: Influenza B virus; test: Antiviral activity against influenza B virus infected MDCK cell lines.; assay type: functional
[24] = test system: Mammalian orthoreovirus 1; test: Antiviral activity against Reo 1 virus infected vero cell lines.; assay type: functional; how it was run: as §1
[25] = test system: Human alphaherpesvirus 1; test: Antiviral activity against TK-HSV-1 virus infected HEF cell lines.; assay type: functional; how it was run: as §3
[26] = test system: Human alphaherpesvirus 2; test: Antiviral activity against HSV-2 virus infected HEF cell lines.; assay type: functional; how it was run: as §3
[27] = test system: Enterovirus C; test: Antiviral activity against polio 1 virus infected HeLa cell lines.; assay type: functional; how it was run: as §1
[28] = Antiviral activity against influenza A,H3N2 virus infected MDCK cell lines.; assay type: functional

SMILES | MIC50 [1] [µg/mL] | MIC50 [2] [µg/mL] | MIC50 [3] [µg/mL] | MIC50 [4] [µg/mL] | MIC50 [5] [µg/mL] | MIC50 [6] [µg/mL] | MIC50 [7] [µg/mL] | MIC50 [8] [µg/mL] | MIC50 [9] [µg/mL] | MIC50 [10] [µg/mL] | MIC50 [11] [µg/mL] | MIC50 [12] [µg/mL] | MIC50 [13] [µg/mL] | MIC50 [14] [µg/mL] | MIC50 [15] [µg/mL] | MIC50 [16] [µg/mL] | MIC50 [17] [µg/mL] | MIC50 [18] [µg/mL] | MIC50 [19] [µg/mL] | MIC50 [20] [µg/mL] | further results
C1COCC2(N1)C1CC3CC(C1)CC2C3 (configuration not stated) | 158 (≈ 762 µM) | 29 (≈ 140 µM) | > 50 | > 50 | > 400 | > 400 | > 400 | > 400 | > 400 | > 400 | > 50 | > 50 | > 250 | > 200 | 1.7 (≈ 8.2 µM) | > 200 | > 200 | > 400 | > 200 | > 200 | MIC50 [21]: > 400 µg/mL; MIC50 [22]: > 200 µg/mL; MIC50 [23]: 20 µg/mL (≈ 96.5 µM); MIC50 [24]: > 400 µg/mL; MIC50 [25]: > 200 µg/mL; MIC50 [26]: > 200 µg/mL; MIC50 [27]: > 400 µg/mL; MIC50 [28]: 13 µg/mL (≈ 62.7 µM)
CNC1(C23CC4CC(CC(C4)C2)C3)CCCC1 | > 8 | 59 (≈ 253 µM) | > 20 | > 20 | > 40 | > 40 | > 400 | > 100 | > 100 | > 100 | > 50 | > 20 | > 250 | > 10 | 9 (≈ 38.6 µM) | 49 (≈ 210 µM) | > 10 | > 100 | > 8 | > 10 | MIC50 [21]: > 100 µg/mL; MIC50 [22]: 40 µg/mL (≈ 171 µM); MIC50 [23]: > 80 µg/mL; MIC50 [24]: > 100 µg/mL; MIC50 [25]: > 10 µg/mL; MIC50 [26]: > 10 µg/mL; MIC50 [27]: > 40 µg/mL; MIC50 [28]: > 60 µg/mL
CN(C)C1(C23CC4CC(CC(C4)C2)C3)CCCC1 | > 40 | > 80 | 30 (≈ 121 µM) | 30 (≈ 121 µM) | > 100 | > 100 | > 400 | > 400 | > 400 | > 400 | 50 (≈ 202 µM) | 40 (≈ 162 µM) | > 250 | > 40 | 19.7 (≈ 79.6 µM) | 70 (≈ 283 µM) | > 40 | > 400 | > 40 | > 40 | MIC50 [21]: 200 µg/mL (≈ 808 µM); MIC50 [22]: 100 µg/mL (≈ 404 µM); MIC50 [23]: > 100 µg/mL; MIC50 [24]: > 400 µg/mL; MIC50 [25]: > 40 µg/mL; MIC50 [26]: > 40 µg/mL; MIC50 [27]: > 100 µg/mL; MIC50 [28]: > 100 µg/mL
CCN1CCCCC12C1CC3CC(C1)CC2C3 (configuration not stated) | 200 (≈ 857 µM) | 4.4 (≈ 18.9 µM) | > 50 | > 50 | > 400 | > 400 | > 400 | > 400 | > 400 | > 400 | > 50 | > 50 | > 250 | > 200 | 31 (≈ 133 µM) | > 200 | > 200 | > 400 | > 200 | > 200 | MIC50 [21]: > 400 µg/mL; MIC50 [22]: 100 µg/mL (≈ 428 µM); MIC50 [23]: > 80 µg/mL; MIC50 [24]: > 400 µg/mL; MIC50 [25]: > 200 µg/mL; MIC50 [26]: > 200 µg/mL; MIC50 [27]: > 400 µg/mL; MIC50 [28]: > 65 µg/mL
